This sample holds only a part of the variants without activity.

Results on 27 variants are retold here after the RNAGym collection of RNA variant scans (doi:10.1101/gad.245936.114).

First the molecules themselves.
B1: tRNA (parent)
chain: CUCUCGGUAGCCAAGUUGGUUUAAGGCGCAAGACUUUAAUUUAUCACUACGAAAUCUUGAGAUCGGGCGUUCGACUCGCCCCCGGGAGAUUUUUUCCUCGAGCAA

The variants in this data set derive from B1. As to the kind of experiment: nonsense suppression (GFP-seq) (ratio to wild type); higher = more function; SUP4oc tRNA, yeast GFP reporter sort-seq. The procedure, abridged: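 Nonsense suppression (GFPSEQ) is the median GFP/RFP ratio of each sorting bin, weighted by the variant's estimated share of cells in that bin and expressed relative to the unmutated parent tRNA. Yeast strains carried genome-integrated variants of an ochre-suppressor tRNA from a library with ~3% random mutations, plus a galactose-driven GFP ochre reporter and RFP, and were grown in raffinose/galactose medium containing 80 mg/L adenine. Cells were sorted into GFP/RFP bins, each bin was Illumina-sequenced (phred ≥30), and variants were kept only with ≥100 reads and ≥30 cells.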
As for CUCUCGGUAGCCAAGUUGGUUUACGACGCUAGACUUUAAUUUAUCACUACGAAAUCUUGAGAUCGGGCGUUCGACUCGCGGCCGGGAGAUUUUUUCCUCGAGCAA, the nonsense suppression was at most 0.026.
With CUCUCGGUAGCCAAGUUGGUUUACGGCGCAAGACUUUAAUUUAUCACUACGAAAUCUUGAGAUCGGGCGUUCGACUCGCCCCCGGGGGAUUUUUUCCUCGAGCAA, the nonsense suppression worked out at 0.479.
As to CUCUCGGUAGCCAAGUUGGUUUACGGCGCAAGACUUUAAUUUAUCACUACGAAAUCUUGAGAUCGGGCGUUCGACUCGCCCCCGGGUGAUUUUUUCCUCGAGCAA, the nonsense suppression amounted to 0.0833.
With CUCUCGGUAGCCAAGUUGGUUUACGGCGCAAGACUUUAAUUUAUCACUACGAAAUCUUGAGAUCGGGCGUUCGACCCGCCCCCGGGAGAUUUUUUCCUCGAGCAA, the nonsense suppression amounted to 0.88.
As for CUCUCGGUAGCCAAGUUGGUUUAGGGCGCAAGACUUUAAUUUAUCACUACGAAUUCUUGAGAUCGGGCGUUCGACUCGCCCCCGGGAGAUUUUUUCCUCGAGCAA, the figure is 0.0262.
As for CUCUCGGUAGCCAAGUUGGUUUAGGGCGCAAGACUUUAAUUUAUCACUACGAAAUCUUGAGAUCGGGCGUUCGACUCGCCCCCGGGGGAUUUUUUCCUCGAGCAA, the nonsense suppression was determined as 0.0583.
The result for CUCUCGGUAGCCAAGUUGGUUUACGGCGCAAGACUUUAAUUUAUCACUACGAAAUCUUGAGAUCGGGCGUUCGACUCGCCCCCGGGAGCUUUUUUCCUCGAGCAA reads 0.0925; that for CUCUCGGUAGCCAAGUUGGUUUACGGCGCAAGACUUUAAUUUAUCACUACGAAAUCUUGAGAUCGGGUGUUCGACUCGCCCCCGGGAGAUUUUUUCCUCGAGCAA, 0.765.
Turning to CUCUCGGUAGCCAAGUUGGUUUACGGCGCAAGACUUUAAUUUAUCACUACGAAAUCUUGAGAUCGGGCGUUCGACUCGCCCCUGGGAGAUUUUUUCCUCGAGCAA, the nonsense suppression came to 0.383.
CUCUCGGUAGCCAAGUUGGUUUACGGCGCAAGACUUUAAUUUAUCACUACGAAAUCUUGAGAUCGGGCGUUCGACUCGCCCCCAGGAGAUUUUUUCCUCGAGCAA: the nonsense suppression was 0.478.
CUCUCGGUAGCCAAGUUGGUUUACGGCGCAAGACUUUAAUUUAUCACUACGAAAUCUUGAGAUCGGGCUUUCGACUCGCCCCCGGGAGAUUUUUUCCUCGAGCAA: the nonsense suppression is at most 0.026.
As for CUCUCGGUAGCCAAGUUGGUUUACGGCGCAAGACUUUAAUUUAUCACUACGAAAUCUUGAGAUCGGUCGUUCGACUCGCCCCCGGGAGAUUUUUUCCUCGAGCAA, the nonsense suppression was 0.0289.
Consider CUCUCGGUAGCCAAGUUGGUUUACGGCGCAAGACUUUAAUUUAUCACUACGAAAUCUUGAGAUCGGGCGUACGACUCCCACCCGGGGGAUUUUUUCCUCGAGCAA, for which the nonsense suppression was at most 0.026.
CUCUCGGUAGCCAAGUUGGUUUACGGCGCAAGACUUUAAUUUAUCACUACGAAAUCUUGAGAUCGGGCGUACGACUCCCACCCGGGUGAUUUUUUCCUCGAGCAA: the nonsense suppression was at most 0.026.
The result for CUCUCGGUAGCCAAGUUGGUUUACGGCGCAAGACUUUAAUUUAUCACUACGAAAUCUUGAGAUCGGGCGUCCGACUCGCCCCCGGGAGAUUUUUUCCUCGAGCAA reads 0.0704; that for CUCUCGGUAGCCAAGUUGGUUUACCGCGCAAGACUUUAAUUUAUCACUACGAAAUCUUGAGUUCGGGCGUUCGACUCGCCCCCGGGAGAUUUUUUCCUCGAGCAA, at most 0.026.
In the case of CUCUCGGUAGCCAAGUUGGUUUACGGCGCAAGACUUUAAUUUAUCACUACGAAAUCUUGAGAUCGGGCGUUCGACUCGUCCCCGGGAGAUUUUUUCCUCGAGCAA, the nonsense suppression was found to be 0.209.
For the variant CUCUCGGUAGCCAAGUUGGUUUACGGCGCAAGACUUUAAUUUAUCACUACGAAAUCUCGAGAUCGGGCGUUCGACUCGCCCCCGGGAGAUUUUUUCCUCGAGCAA, the nonsense suppression amounted to 0.034.
With CUCUCGGUAGCCAAGUUGGUUUACGGCGCAAGACUUUAAUUUAUCACUACGAAAUCUUGAGAUCGGGCGUUCGACUCGCCUCCGGGAGAUUUUUUCCUCGAGCAA, the nonsense suppression came to 0.2.
Consider CUCUCGGUAGCCAAGUUGGUUUACGGCGCAAGACUUUAAUUUAUCACUACGAAAUCUGGAGAUCGGGCGUUCGACUCGCCCCCGGUAGAUUUUUUCCUCGAGCAA, for which the nonsense suppression is at most 0.026.
As for CUCUCGGUAGCCAAGUUGGUUUACGGCGCAAGACUUUAAUUUAUCACUACGAAAUCUUGAGAACGGGCGUUCGACUCGCCCCCGGGAGAUUUUUUCCUCGAGCAA, the figure is 0.636.
Turning to CUCUCGGUAGCCAAGUUGGUUUACGGCGCAAGACUUUAAUUUAUCACUACGAAAUCUUGAGACCGGGCGUUCGACUCGCCCCCGGGAGAUUUUUUCCUCGAGCAA, the nonsense suppression is 0.205.
For CUCUCGGUAGCCAAGUUGGUUUACGGCGCAAGACUUUAAUUUAUCACUACGAAAUCUUGAGAGCGGGCGUUCGACUCGCCCCCGGGAGAUUUUUUCCUCGAGCAA, the nonsense suppression is 0.133.
CUCUCGGUAGCCAAGUUGGUUUACGGCGCAAUACUUUAAUUUAUCACUACGAAAUCUUGAGAUCGGGCGUUCGACUCGCCCCCGGGAGAUUUUUUCCUCGAGCAA: the nonsense suppression stood at 0.043.
CUCUCGGUAGCCAAGUUGGUUUACGGCGCAAGAGUUUAAUUUAUCACUACGAAAUUUUGAGAUCGGGCGUUCGACUCGCCCCCGGGAGAUUUUUUCCUCGAGCAA: the nonsense suppression is at most 0.026.
As for CUCUCGGUAGCCAAGUUGGUUUACGGCGCAAGACUUUAAUUUAUCACUACGAAAUCUUGAGAUCGGGCGUUCGACUCGCCCCCGUGAGAUUUUUUCCUCGAGCAA, the figure is 0.258; as for CUCUCGGUAGCCAAGUUGGUUUACGGCGCAAGACUUUAAUUUAUCACUACGAAAUCUUGAGAUCGGGCGAUCGACUCGCCCCCGGGAGAUUUUUUCCUCGAGCAA, at most 0.026.
